How the values were obtained:
[1] = target: T1, Mineralocorticoid receptor (Homo sapiens, UniProt P08235); test: Displacement of [3H]-Aldosterone from human MR expressed in 293 cells after 16 hrs by scintillation counting; type: cell-based, HEK293
T1 sequence (P08235 whole entry): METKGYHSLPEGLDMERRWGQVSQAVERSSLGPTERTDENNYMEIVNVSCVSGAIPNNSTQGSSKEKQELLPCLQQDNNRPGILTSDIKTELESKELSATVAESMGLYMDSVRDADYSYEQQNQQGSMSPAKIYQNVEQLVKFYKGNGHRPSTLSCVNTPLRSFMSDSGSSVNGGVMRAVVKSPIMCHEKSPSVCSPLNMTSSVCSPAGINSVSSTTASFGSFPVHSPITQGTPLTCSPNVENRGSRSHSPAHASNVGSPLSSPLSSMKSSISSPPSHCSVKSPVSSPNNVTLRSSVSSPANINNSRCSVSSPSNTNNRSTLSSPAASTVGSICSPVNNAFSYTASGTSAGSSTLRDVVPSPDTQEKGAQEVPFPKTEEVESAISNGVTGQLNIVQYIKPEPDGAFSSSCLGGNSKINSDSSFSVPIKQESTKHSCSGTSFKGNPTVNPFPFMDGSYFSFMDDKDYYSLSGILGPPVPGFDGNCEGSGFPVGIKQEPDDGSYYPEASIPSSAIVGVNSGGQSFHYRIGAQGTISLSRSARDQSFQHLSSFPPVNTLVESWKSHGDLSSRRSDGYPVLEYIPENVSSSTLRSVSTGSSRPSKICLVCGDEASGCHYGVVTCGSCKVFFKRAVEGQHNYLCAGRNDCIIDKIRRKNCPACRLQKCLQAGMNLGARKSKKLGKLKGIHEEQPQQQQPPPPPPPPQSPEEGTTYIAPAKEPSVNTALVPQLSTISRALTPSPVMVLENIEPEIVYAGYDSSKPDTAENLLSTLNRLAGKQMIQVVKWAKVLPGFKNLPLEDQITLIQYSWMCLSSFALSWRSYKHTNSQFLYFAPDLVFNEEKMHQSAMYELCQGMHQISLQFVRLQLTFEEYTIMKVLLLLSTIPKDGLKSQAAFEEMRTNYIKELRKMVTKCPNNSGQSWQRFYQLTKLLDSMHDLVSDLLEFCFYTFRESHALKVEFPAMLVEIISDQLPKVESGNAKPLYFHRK
Summary of the method: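 Cytosolic protein (0.75-1.5 mg/mL) from FreeStyle 293 cells transiently transfected with human MR was incubated for 16 h at 4 °C with 10 nM [3H]-aldosterone and serially diluted compound in TEGM buffer (Tris pH 7.2, EDTA, glycerol, DTT, molybdate, protease inhibitors). Free ligand was removed with dextran/gelatin-coated charcoal and the supernatant counted. Nonspecific binding used 100 µM cold aldosterone. Duplicates; IC50 from curve fit.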

Androgen receptor = target: T2, Androgen receptor (Homo sapiens, UniProt P10275); test: Displacement of [3H]-Testosterone from human AR expressed in 293 cells after 16 hrs by scintillation counting; type: cell-based, HEK293
T2 sequence (P10275 whole entry): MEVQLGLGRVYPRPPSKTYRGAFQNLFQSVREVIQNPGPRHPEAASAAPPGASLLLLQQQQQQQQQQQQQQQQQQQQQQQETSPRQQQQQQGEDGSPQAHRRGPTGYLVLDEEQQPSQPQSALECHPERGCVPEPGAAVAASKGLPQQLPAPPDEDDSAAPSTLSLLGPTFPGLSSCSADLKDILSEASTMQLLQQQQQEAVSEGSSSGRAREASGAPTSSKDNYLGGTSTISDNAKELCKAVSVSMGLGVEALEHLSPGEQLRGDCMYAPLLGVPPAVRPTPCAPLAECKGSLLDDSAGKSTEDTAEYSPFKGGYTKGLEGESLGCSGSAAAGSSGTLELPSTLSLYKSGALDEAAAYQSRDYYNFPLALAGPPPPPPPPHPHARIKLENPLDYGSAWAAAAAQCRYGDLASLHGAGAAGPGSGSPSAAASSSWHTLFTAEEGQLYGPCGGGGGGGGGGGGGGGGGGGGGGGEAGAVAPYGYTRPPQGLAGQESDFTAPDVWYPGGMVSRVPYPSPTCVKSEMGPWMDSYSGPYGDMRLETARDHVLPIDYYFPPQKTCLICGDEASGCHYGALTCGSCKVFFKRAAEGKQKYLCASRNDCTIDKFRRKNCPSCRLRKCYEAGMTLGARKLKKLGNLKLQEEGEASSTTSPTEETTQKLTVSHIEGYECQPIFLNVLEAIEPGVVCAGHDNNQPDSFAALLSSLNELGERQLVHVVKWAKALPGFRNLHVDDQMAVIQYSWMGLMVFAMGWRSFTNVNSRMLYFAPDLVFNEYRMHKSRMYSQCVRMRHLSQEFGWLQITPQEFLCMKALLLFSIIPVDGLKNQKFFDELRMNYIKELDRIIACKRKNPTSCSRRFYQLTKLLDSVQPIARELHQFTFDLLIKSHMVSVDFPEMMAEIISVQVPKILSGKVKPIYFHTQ
Summary of the method: (§1)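 These followed the MR cytosolic binding protocol (transfected 293 cells, TEGM buffer pH 7.2, 16 h at 4 °C, charcoal separation, scintillation counting of supernatant). The ligand was [3H]-dexamethasone for GR and [3H]-testosterone for AR. Concentrations were run in duplicate; IC50 taken as the mean of duplicate experiments from concentration-response curves.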

Progesterone receptor = target: T3, Progesterone receptor (Homo sapiens, UniProt P06401); test: Displacement of [3H]-Progesterone from human PR expressed in 293 cells after 16 hrs by scintillation counting; type: cell-based, HEK293
T3 sequence (P06401 whole entry): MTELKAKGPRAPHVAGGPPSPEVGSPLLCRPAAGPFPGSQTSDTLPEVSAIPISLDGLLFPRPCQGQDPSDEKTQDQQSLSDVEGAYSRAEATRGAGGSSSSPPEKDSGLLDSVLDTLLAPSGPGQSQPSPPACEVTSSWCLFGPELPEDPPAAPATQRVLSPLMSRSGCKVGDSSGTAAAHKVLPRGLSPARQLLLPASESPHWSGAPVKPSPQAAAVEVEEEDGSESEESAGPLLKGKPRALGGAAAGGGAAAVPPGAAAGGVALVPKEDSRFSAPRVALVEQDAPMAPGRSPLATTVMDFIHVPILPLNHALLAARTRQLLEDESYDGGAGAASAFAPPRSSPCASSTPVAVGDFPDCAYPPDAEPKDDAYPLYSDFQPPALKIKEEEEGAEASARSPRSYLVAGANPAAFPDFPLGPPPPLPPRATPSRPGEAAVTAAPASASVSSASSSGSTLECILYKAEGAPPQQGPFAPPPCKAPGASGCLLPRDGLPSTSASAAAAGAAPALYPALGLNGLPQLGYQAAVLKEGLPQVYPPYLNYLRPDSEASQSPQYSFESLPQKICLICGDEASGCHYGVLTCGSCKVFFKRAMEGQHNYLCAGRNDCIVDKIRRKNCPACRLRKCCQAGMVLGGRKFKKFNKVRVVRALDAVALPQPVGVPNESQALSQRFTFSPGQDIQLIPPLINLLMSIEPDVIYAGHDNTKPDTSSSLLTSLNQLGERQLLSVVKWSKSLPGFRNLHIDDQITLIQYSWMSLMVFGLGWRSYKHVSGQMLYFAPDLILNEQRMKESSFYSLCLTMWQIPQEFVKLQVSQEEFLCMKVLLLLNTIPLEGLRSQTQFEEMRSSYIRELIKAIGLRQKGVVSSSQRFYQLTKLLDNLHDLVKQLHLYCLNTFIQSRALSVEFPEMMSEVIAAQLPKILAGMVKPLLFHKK
Summary of the method: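 The PR assay ran like the MR cytosolic binding assay from transfected 293 cells, with 5 nM [3H]-progesterone as ligand. Incubation was 16 h at 4 °C in TEGM buffer pH 7.2, followed by dextran/gelatin-charcoal removal of free label and scintillation counting of the supernatant. Concentrations were run in duplicate; IC50 taken as the mean of duplicate experiments from concentration-response curves.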

Glucocorticoid receptor = target: T4, Glucocorticoid receptor (Homo sapiens, UniProt P04150); test: Displacement of [3H]-Dexamethasone human GR expressed in 293 cells after 16 hrs by scintillation counting; type: cell-based, HEK293; summary of the method: as §1
T4 sequence (P04150 whole entry): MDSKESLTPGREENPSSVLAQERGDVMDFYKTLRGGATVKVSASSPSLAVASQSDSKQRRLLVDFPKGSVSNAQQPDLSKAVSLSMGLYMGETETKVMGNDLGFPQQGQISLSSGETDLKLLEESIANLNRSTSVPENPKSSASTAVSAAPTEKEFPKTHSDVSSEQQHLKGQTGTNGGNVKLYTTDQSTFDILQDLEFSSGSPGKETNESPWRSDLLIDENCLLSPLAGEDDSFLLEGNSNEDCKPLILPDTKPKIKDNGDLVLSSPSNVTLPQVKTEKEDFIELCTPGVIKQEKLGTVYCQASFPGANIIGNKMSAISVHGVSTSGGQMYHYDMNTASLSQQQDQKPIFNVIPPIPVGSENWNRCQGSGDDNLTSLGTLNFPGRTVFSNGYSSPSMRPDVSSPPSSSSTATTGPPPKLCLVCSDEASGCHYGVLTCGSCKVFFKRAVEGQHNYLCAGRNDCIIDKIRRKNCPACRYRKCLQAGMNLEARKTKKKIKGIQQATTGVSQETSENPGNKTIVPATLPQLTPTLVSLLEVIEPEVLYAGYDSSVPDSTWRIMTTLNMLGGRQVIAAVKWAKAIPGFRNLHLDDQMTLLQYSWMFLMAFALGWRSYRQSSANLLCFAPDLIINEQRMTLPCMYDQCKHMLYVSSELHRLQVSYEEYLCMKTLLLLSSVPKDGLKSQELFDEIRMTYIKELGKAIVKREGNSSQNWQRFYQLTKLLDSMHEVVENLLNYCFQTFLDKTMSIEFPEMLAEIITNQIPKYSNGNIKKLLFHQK

HEK293 [2] = test: Selectivity ratio of IC50 for human GR expressed in 293 cells to IC50 for human MR expressed in 293 cells; type: cell-based
[3] = target: T1, Mineralocorticoid receptor; test: Antagonist activity at MR (unknown origin) expressed in COS1 cells after 1 day by luciferase reporter gene assay; type: cell-based, COS-1
Summary of the method: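 Human MR plasmid, MMTV-luciferase reporter and pRL-TK were lipofected into COS-1 cells, which were cultured for 1 day. Cells were then reseeded in low-glucose D-MEM with 0.1% BSA. Serial compound concentrations were added with 1 nM aldosterone (final) for 1 day at 37 °C in 5% CO2. Luciferase was read, and IC50 came from a sigmoidal fit.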

HEK293 [4] = test: Selectivity ratio of IC50 for human PR expressed in 293 cells to IC50 for human MR expressed in 293 cells; type: cell-based
HEK293 [5] = test: Selectivity ratio of IC50 for human AR expressed in 293 cells to IC50 for human MR expressed in 293 cells; type: cell-based

Structure (SMILES) | IC50 [1] | IC50 (Androgen receptor) | IC50 (Progesterone receptor) | IC50 (Glucocorticoid receptor) | IC50 [3] | Ratio IC50 (HEK293 [2]) | Ratio IC50 (HEK293 [4]) | Ratio IC50 (HEK293 [5])
O=C1COc2ccc(C3=C(c4ccc(F)cc4F)C(=O)OC3)cc2N1 |  | > 10000 nM | 4600 nM | > 10000 nM |  |  |  | 
CC1OC(=O)C(c2ccc(F)cc2)=C1c1ccc2c(c1)NC(=O)CO2 (racemic) |  | > 10000 nM | 740 nM | 3800 nM |  |  |  | 
CCN1C(=O)C(c2ccc(F)cc2)=C(c2ccc3c(c2)NC(=O)CO3)C1C (configuration not stated) | 33 nM | > 10000 nM | 770 nM | 1600 nM |  |  |  | 
CC1NC(=O)C(c2ccc(F)cc2)=C1c1ccc2c(c1)NC(=O)CO2 (configuration not stated) | 94 nM | > 10000 nM | 5600 nM | 9100 nM |  |  |  | 
Cc1cc(F)ccc1C1=C(c2ccc3c(c2)NC(=O)CO3)COC1=O | 750 nM | > 10000 nM | 1800 nM | > 10000 nM |  |  |  | 
CC1NC(=O)C(c2ccc(F)cc2)=C1c1cc(Cl)c2c(c1)NC(=O)CO2 (configuration not stated) | 23 nM | > 10000 nM | 1600 nM | 1100 nM |  |  |  | 
CC1C(c2ccc3c(c2)NC(=O)CO3)=C(c2ccc(F)cc2)C(=O)N1C1CC1 (configuration not stated) | 68 nM | > 10000 nM | 400 nM | 2200 nM |  |  |  | 
CC1C(c2ccc3c(c2)NC(=O)CO3)=C(c2ccc(F)cc2)C(=O)N1CCO (configuration not stated) | 1600 nM | > 10000 nM | > 10000 nM | > 10000 nM |  |  |  | 
CC1NC(=O)C(c2ccc(F)cc2)=C1c1cc(F)c2c(c1)NC(=O)CO2 (configuration not stated) | 92 nM | > 10000 nM | 3200 nM | 5000 nM |  |  |  | 

Further lines, with some results ahead:

IC50 [1] | IC50 (Androgen receptor) | IC50 (Progesterone receptor) | IC50 (Glucocorticoid receptor) | IC50 [3] | Structure (SMILES) | Ratio IC50 (HEK293 [2]) | Ratio IC50 (HEK293 [4]) | Ratio IC50 (HEK293 [5])
500 nM | > 10000 nM | > 10000 nM | > 10000 nM |  | O=C1COc2ccc(C3=C(c4ccc(F)cc4)C(=O)OC3)cc2N1 |  |  | 
550 nM | > 10000 nM | 5000 nM | > 10000 nM |  | CC1(F)OC(=O)C(c2ccc(F)cc2)=C1c1ccc2c(c1)NC(=O)CO2 (configuration not stated) |  |  | 
1200 nM | > 10000 nM | 2200 nM | 2000 nM |  | CCC1OC(=O)C(c2ccc(F)cc2)=C1c1ccc2c(c1)NC(=O)CO2 (configuration not stated) |  |  | 
1200 nM | > 10000 nM | 1000 nM | 4700 nM |  | CC1(C)OC(=O)C(c2ccc(F)cc2)=C1c1ccc2c(c1)NC(=O)CO2 |  |  | 
170 nM | > 10000 nM | 61 nM | 2100 nM |  | CC1C(c2ccc3c(c2)NC(=O)CO3)=C(c2ccc(F)cc2)C(=O)N1C (configuration not stated) |  |  | 
43 nM | > 10000 nM | > 10000 nM | 4900 nM | 83 nM | Cc1cc(C2=C(c3ccc(F)cc3)C(=O)NC2C)cc2c1OCC(=O)N2 (configuration not stated) | 100 | > 200 | > 200

Source: ChEMBL document CHEMBL2417412, “Design, synthesis, and structure-activity relationships of dihydrofuran-2-one and dihydropyrrol-2-one derivatives as novel benzoxazin-3-one-based mineralocorticoid receptor antagonists” (Bioorg Med Chem, 2013)
